Laboratory results: ChEMBL document CHEMBL4219078, “Discovery of DSP-1053, a novel benzylpiperidine derivative with potent serotonin transporter inhibitory activity and partial 5-HT1A receptor agonistic activity” (Bioorg Med Chem, 2018)
Active and inactive are the calls of the source. The calls are words filed in the database; no cut-off is given here.

Tests used:
CYP2D6 = CYP2D6 (Homo sapiens, UniProt P10635); assay: Drug metabolism in human liver microsomes assessed as CYP2D6-medited compound metabolism at 1 uM after 15 to 30 mins by LC-MS/MS analysis; format: ADME; details: read-out: Drug metabolism
Sequence of CYP2D6 (P10635 whole entry): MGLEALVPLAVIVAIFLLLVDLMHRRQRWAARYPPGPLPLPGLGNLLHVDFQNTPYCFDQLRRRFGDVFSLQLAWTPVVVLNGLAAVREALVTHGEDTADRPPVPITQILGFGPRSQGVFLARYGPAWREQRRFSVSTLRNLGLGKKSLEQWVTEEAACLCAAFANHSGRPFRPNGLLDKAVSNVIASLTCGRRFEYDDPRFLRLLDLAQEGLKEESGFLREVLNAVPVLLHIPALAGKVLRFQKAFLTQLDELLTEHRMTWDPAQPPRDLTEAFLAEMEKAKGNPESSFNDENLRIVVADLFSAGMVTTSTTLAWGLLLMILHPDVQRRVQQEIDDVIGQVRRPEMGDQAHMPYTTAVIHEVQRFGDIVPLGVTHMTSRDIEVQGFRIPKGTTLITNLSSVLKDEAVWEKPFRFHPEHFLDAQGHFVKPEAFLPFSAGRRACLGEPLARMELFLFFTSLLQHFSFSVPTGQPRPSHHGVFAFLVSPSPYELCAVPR
Method in brief: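 Human liver microsomes (1 mg/mL) with 1 µM test substance and 3 mM NADPH (final) in 50 mM potassium phosphate, pH 7.4, at 37 °C; stopped after 15–30 min with 3 volumes methanol. Metabolic rate taken from slope, with and without 4 µM quinidine (final). The quinidine-resistant fraction was assigned to other enzymes; CYP2D6 contribution = total minus that fraction.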

[1] = molecular target: T1, Sodium-dependent serotonin transporter (Homo sapiens, UniProt P31645); assay: Displacement of [3H]-citalopram from human SERT expressed in HEK293 cell membranes after 60 mins by liquid scintillation counting
T1 sequence (P31645 whole entry): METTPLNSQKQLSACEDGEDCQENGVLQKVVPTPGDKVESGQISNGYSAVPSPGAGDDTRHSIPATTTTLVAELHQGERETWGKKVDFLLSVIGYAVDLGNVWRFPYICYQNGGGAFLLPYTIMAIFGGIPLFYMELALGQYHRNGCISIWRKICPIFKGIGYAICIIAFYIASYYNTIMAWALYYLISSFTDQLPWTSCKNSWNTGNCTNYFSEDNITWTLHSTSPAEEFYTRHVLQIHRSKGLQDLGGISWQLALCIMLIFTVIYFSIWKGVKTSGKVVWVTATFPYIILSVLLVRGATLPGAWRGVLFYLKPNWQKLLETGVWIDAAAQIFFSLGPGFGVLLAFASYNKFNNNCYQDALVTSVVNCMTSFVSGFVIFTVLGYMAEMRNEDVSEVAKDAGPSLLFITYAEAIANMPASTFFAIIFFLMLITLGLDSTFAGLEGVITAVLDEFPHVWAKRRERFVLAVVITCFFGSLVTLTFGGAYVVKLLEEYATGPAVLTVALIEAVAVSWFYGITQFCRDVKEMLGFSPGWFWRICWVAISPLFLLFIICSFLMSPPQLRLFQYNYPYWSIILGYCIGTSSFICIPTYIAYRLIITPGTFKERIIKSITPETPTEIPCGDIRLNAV
Method in brief: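 Membranes from cells expressing human serotonin transporter; [3H]citalopram radioligand. Ki from IC50 via Cheng–Prusoff (radioligand concentration and Kd). Ki values are means of two or three independent experiments.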

Rattus norvegicus = assay: Increase in serotonin levels in Crlj:WI rat frontal cortex assessed as at 10 mg/kg, po administered as single dose at 3 hrs post perfusion by microdialysis relative to baseline control; format: functional, organism-based
Method in brief: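 Frontal cortex microdialysis in rats. Dialysate (10 µL per 5-min collection, at 20-min intervals) was injected automatically into HPLC for 5-HT. Oral dosing followed at least 3 h of perfusion, once baseline was stable, and sampling continued 3 h after dosing.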

[2] = molecular target: T1, Sodium-dependent serotonin transporter; assay: Inhibition of human SERT expressed in CHO cells assessed as reduction in [3H]5-HT uptake preincubated for 10 mins followed by [3H]5-HT addition measured after 20 mins by liquid scintillation counting; format: cell-based
Method in brief: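 CHO cells stably expressing human serotonin transporter; compound or DMSO in reaction buffer pre-incubated with cells at 37 °C for 10 min, then [3H]5-HT plus compound added and incubated 37 °C for 20 min. Cells rinsed twice, lysed, radioactivity counted. IC50 values are means of at least three independent experiments.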

| SMILES | metabolised at 1 µM (CYP2D6) [%] | Ki [1] [nM] | IC50 [2] [nM] | Activity (Rattus norvegicus) |
| --- | --- | --- | --- | --- |
| COCCOc1cc(CC2CCN(CCc3ccc4c(c3)OCCO4)CC2)ccc1Br | 55.6 | 2.39 |  |  |
| COCCOc1cccc(CC2CCN(CCc3ccc4c(c3)C(=O)CCO4)CC2)c1 |  | 202 |  |  |
| COCCOc1cc(Br)cc(CC2CCN(CCc3ccc4c(c3)C(=O)CCO4)CC2)c1 | 14 | 5.32 |  |  |
| COCCOc1cc(Br)cc(CC2CCN(CCc3ccc4c(c3)OCCO4)CC2)c1 | 49.4 | 18.5 |  |  |
| COCCOc1cc(CC2CCN(CCc3cc4c(cc3Cl)OCCO4)CC2)ccc1Br | 75.6 | 5.47 |  |  |
| COCCOc1cc(CC2CCN(CCc3ccc4c(c3)C(O)CCO4)CC2)ccc1Br (stereo not given) | 36.4 | 8.44 |  |  |
| COCCOc1cc(CC2CCN(CCc3ccc4c(c3)OCCC4=O)CC2)ccc1Br | 3.6 | 1.41 |  |  |
| COCCOc1cc(CC2CCN(CCc3ccc4c(c3)C(=O)CCO4)CC2)ccc1Br | 0 |  |  | Active |
| CCc1ccc(CC2CCN(CCc3ccc4c(c3)C(=O)CCO4)CC2)cc1OCCOC | 18.4 | 9.85 |  |  |
| COCCOc1cc(CC2CCN(CCc3ccc4c(c3)C(=O)CCO4)CC2)ccc1C | 48.5 | 5.25 | 45.3 |  |
| COCCOc1cc(CC2CCN(CCc3ccc4c(c3)C(=O)CCCO4)CC2)ccc1Br | 4.2 | 1.17 |  |  |
| COCCOc1cc(CC2CCN(CCc3ccc4c(c3)C(=O)CCO4)CC2)ccc1I |  | 0.41 |  |  |

Continued, in another order:

| metabolised at 1 µM (CYP2D6) [%] | Ki [1] [nM] | IC50 [2] [nM] | SMILES | Activity (Rattus norvegicus) |
| --- | --- | --- | --- | --- |
| 86 |  |  | COCCOc1ccc(Br)c(CC2CCN(CCc3cc4c(cc3Cl)OCCO4)CC2)c1 |  |
|  | 246 |  | COCCOc1cc(CC2CCN(CCc3ccc4c(c3)C(=O)CCO4)CC2)ccc1C(C)C |  |
| 11.8 | 0.67 |  | COCCOc1cc(CC2CCN(CCc3ccc4c(c3)C(=O)CCC4)CC2)ccc1Br |  |
|  | 111 |  | COCCOc1cc(CC2CCN(CCc3ccc4c(c3)C(=O)CCO4)CC2)ccc1F |  |
| 6.8 | 5.4 |  | COCCOc1cc(CC2CCN(CCc3ccc4c(c3)OCCC4)CC2)ccc1Br |  |
| 55.8 | 2.59 |  | COCCOc1cc(CC2CCN(CCc3ccc4c(c3)S(=O)(=O)CCO4)CC2)ccc1Br |  |
| 64.4 | 14.1 |  | COCCOc1cc(Br)cc(CC2CCN(CCc3cc4c(cc3Cl)OCCO4)CC2)c1 |  |
| 53.5 | 3.37 | 16.4 | COCCOc1cc(CC2CCN(CCc3ccc4c(c3)C(=O)CCO4)CC2)ccc1Cl |  |
|  | 74.6 |  | COCCOc1cccc(CC2CCN(CCc3cc4c(cc3Cl)OCCO4)CC2)c1Br |  |
| 0 | 1.74 |  | COCCOc1cc(CC2CCN(CCc3ccc4c(c3)CCCO4)CC2)ccc1Br |  |
